Test results as given in ChEMBL document CHEMBL1148504, “Substituent effects of N-(1,3-diphenyl-1H-pyrazol-5-yl)benzamides on positive allosteric modulation of the metabotropic glutamate-5 receptor in rat cortical astrocytes” (J Med Chem, 2006).
Active and inactive are the calls of the source. The calls are words filed in the database; no cut-off is given here.

Legend:
[1] = molecular target: T1, Metabotropic glutamate receptor 5 (Rattus norvegicus, UniProt P31424); experiment: (§1) Activity at mGluR5 assessed as potentiation of glutamate-induced calcium flux in rat astrocytes; format: functional, cell-based
How it was run: (§2)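 Cortical astrocytes from 2-4-day-old Sprague Dawley rats, grown 1 week in DMEM/10% FBS/2 mM glutamine/20 mM HEPES at 37 °C, 5% CO2, then plated on poly-D-lysine. Dye-loaded 1 h at 37 °C; HBSS with 20 mM HEPES, 2.5 mM probenecid, pH 7.4.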

[2] = molecular target: T1, Metabotropic glutamate receptor 5; experiment: Displacement of [3H]methoxyPEPy from rat mGluR5 expressed in HEK293 cells; format: cell-based
How it was run: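 Membranes from stable HEK cells expressing rat mGluR5a, resuspended in 50 mM Tris HCl/0.9% saline, pH 7.4. Final: 2 nM [3H]methoxyPEPy, 0.1 mg protein/mL, 0.13% DMSO, triplicate; 60 min at room temperature with shaking. Filtration onto GF/B filters, scintillation counting. Nonspecific binding with 5 µM MPEP. Ki derived from IC50 by nonlinear fit; mean ± SEM of three experiments.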

[3] = molecular target: Metabotropic glutamate receptor 5 (Rattus norvegicus) (UniProt P31424); experiment: as §1; format: functional, cell-based; how it was run: as §2
Sequence of Metabotropic glutamate receptor 5 (Rattus norvegicus) (P31424 21-1203 limits assumed): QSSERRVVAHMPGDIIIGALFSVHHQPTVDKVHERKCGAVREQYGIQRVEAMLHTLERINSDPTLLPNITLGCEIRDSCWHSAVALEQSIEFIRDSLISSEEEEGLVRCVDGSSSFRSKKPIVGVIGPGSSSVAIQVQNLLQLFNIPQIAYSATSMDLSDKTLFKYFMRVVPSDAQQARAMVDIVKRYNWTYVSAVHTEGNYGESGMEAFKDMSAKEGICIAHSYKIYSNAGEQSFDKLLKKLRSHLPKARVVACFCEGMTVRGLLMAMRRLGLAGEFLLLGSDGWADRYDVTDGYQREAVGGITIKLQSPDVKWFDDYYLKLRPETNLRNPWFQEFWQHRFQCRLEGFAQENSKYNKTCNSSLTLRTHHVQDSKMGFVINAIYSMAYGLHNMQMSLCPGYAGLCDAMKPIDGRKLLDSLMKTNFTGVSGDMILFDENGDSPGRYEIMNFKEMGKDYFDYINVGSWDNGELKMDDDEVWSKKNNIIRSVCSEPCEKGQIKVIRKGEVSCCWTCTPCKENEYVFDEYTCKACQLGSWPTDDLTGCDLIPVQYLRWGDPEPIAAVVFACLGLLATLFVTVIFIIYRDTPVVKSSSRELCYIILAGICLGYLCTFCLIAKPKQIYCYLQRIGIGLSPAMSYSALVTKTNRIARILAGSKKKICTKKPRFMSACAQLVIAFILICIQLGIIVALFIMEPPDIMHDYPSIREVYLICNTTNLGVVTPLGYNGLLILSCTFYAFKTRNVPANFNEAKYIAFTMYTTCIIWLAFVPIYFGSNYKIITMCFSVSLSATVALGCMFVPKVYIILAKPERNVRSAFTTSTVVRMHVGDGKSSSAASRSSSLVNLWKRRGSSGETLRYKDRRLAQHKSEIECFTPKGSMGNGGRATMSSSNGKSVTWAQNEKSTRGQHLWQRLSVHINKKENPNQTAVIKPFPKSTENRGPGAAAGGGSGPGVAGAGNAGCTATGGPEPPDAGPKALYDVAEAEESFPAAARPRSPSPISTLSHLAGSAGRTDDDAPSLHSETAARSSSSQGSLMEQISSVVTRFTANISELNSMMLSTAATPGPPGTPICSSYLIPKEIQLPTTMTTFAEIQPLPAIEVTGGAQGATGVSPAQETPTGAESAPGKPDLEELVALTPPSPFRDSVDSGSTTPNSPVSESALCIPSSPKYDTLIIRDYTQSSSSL

T1 sequence (P31424 whole entry): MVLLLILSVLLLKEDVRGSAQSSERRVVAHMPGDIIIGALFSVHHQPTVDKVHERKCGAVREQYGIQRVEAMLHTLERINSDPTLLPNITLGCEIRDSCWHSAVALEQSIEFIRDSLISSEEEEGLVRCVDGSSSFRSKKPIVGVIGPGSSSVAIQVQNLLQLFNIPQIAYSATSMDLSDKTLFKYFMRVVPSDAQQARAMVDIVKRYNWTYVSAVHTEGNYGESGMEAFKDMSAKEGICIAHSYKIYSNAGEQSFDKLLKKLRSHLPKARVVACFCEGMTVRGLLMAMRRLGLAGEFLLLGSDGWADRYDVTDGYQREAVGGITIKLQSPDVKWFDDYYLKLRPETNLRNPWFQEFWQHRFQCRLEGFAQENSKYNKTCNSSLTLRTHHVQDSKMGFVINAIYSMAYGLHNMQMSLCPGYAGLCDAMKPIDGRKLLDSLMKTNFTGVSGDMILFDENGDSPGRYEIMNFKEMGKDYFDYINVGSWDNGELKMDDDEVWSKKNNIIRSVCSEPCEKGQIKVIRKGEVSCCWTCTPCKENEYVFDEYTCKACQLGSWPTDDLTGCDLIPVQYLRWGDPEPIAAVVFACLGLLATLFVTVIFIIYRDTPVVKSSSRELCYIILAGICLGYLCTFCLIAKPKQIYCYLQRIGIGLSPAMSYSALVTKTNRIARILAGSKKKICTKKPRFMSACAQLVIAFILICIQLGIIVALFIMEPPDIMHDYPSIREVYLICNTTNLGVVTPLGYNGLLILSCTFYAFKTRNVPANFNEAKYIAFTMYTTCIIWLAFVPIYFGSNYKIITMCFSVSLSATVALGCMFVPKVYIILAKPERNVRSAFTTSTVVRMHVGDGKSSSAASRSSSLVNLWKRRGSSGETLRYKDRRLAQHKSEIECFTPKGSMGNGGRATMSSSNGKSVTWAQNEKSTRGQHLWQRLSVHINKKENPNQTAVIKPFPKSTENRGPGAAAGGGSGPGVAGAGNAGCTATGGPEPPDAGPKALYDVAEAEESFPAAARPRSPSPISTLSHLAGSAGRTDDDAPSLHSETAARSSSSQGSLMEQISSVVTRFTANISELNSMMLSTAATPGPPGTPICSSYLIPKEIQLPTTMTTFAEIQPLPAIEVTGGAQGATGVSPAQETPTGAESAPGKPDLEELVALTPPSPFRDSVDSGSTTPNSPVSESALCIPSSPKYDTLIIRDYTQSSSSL

O=C(Nc1c(-c2ccccc2)cnn1-c1ccccc1)c1ccc([N+](=O)[O-])cc1
EC50 [1]: > 10000 nM
Ki [2]: > 10000 nM

O=C(Nc1cc(-c2ccccc2)nn1-c1ccccc1)C1CCCCC1
EC50 [1]: > 10000 nM
Ki [2]: 10100 nM

COc1cccc(-c2cc(NC(=O)c3ccccc3)n(-c3ccccc3)n2)c1
EC50 [1]: 600 nM
Ki [2]: 3200 nM

Cc1ccc(C(=O)Nc2cc(-c3ccccc3)nn2-c2ccccc2)cc1
EC50 [1]: 64 nM
Ki [2]: 780 nM

N#Cc1cccc(C(=O)Nc2c(-c3ccccc3)nc3ccccn23)c1
Activity ([3]; filed as antagonist): Antagonist
Ki [2]: 1990 nM

O=C(Nc1cn(-c2ccccc2)nc1-c1ccccc1)c1ccc([N+](=O)[O-])cc1
EC50 [1]: > 10000 nM
Ki [2]: > 10000 nM

Cc1ccc(C(=O)Nc2cc(-c3ccccc3)nn2-c2ccccc2)cn1
EC50 [1]: 280 nM
Ki [2]: 3480 nM

O=C(Nc1cc(-c2ccccc2)nn1-c1ccccc1Br)c1ccccc1
EC50 [1]: 200 nM
Ki [2]: 2600 nM

O=C(Nc1cc(-c2ccccc2)nn1-c1ccccc1F)c1ccccc1
EC50 [1]: 104 nM
Ki [2]: 2700 nM

O=C(Nc1cc(-c2ccccc2)nn1-c1ccccc1)c1ccc(Cl)c(Cl)c1
EC50 [1]: 13 nM
Ki [2]: 160 nM

O=C(Nc1cc(-c2ccccc2)nn1-c1ccccc1)C1CCCC1
EC50 [1]: 3410 nM
Ki [2]: 11600 nM

O=C(Nc1cc(-c2ccccc2)nn1-c1ccccc1)c1ccc([N+](=O)[O-])cc1
EC50 [1]: 10.7 nM
Ki [2]: 250 nM

O=C(Nc1cc(-c2ccccc2)nn1-c1ccccc1)C1=CCCCC1
EC50 [1]: 3300 nM
Ki [2]: 4470 nM

O=C(Nc1cc(-c2ccccc2)nn1-c1ccccc1)c1cccc(C(F)(F)F)c1
EC50 [1]: 228 nM
Ki [2]: 1650 nM

O=C(Nc1cc(-c2ccccc2)nn1-c1ccccc1F)c1ccc([N+](=O)[O-])cc1
EC50 [1]: 9.6 nM
Ki [2]: 160 nM

O=C(Nc1cn(-c2ccccc2)nc1-c1ccccc1)c1ccccc1
EC50 [1]: > 10000 nM
Ki [2]: > 10000 nM

O=C(Nc1cc(-c2ccccc2)nn1-c1ccccc1)c1ccccc1
EC50 [1]: 203 nM
Ki [2]: 4180 nM

O=C(Nc1cc(-c2ccccc2)nn1-c1ccccc1Br)c1ccc([N+](=O)[O-])cc1
EC50 [1]: 61 nM
Ki [2]: 120 nM

NC(=O)c1ccc(C(=O)Nc2cc(-c3ccccc3)nn2-c2ccccc2)cc1
Activity [3]: inactive
Ki [2]: > 10000 nM

O=C(O)c1ccc(C(=O)Nc2cc(-c3ccccc3)nn2-c2ccccc2)cc1
Activity [3]: inactive
Ki [2]: > 10000 nM

O=C(CC1CCCC1)Nc1cc(-c2ccccc2)nn1-c1ccccc1
EC50 [1]: 350 nM
Ki [2]: > 10000 nM

O=C(Nc1cc(-c2ccccc2)nn1-c1ccccc1Br)c1cccc([N+](=O)[O-])c1
EC50 [1]: 68 nM
Ki [2]: 230 nM

c1ccc(-c2cn(-c3cc(-c4ccccc4)nn3-c3ccccc3)nn2)cc1
EC50 [1]: 2600 nM
Ki [2]: 5880 nM

O=C(/C=C/c1ccc([N+](=O)[O-])cc1)Nc1cc(-c2ccccc2)nn1-c1ccccc1
EC50 [1]: 560 nM
Ki [2]: 1810 nM

COc1cccc(C(=O)Nc2cc(-c3ccccc3)nn2-c2ccccc2)c1
EC50 [1]: 102 nM
Ki [2]: 1290 nM

COc1ccc(C(=O)Nc2cc(-c3ccccc3)nn2-c2ccccc2)cc1OC
EC50 [1]: 3530 nM
Ki [2]: > 10000 nM

N#Cc1ccc(C(=O)N(C(=O)c2ccc(C#N)cc2)c2cc(-c3ccccc3)nn2-c2ccccc2)cc1
EC50 [1]: 340 nM
Ki [2]: 3050 nM

O=C(Nc1cc(-c2ccccc2Cl)nn1-c1ccccc1)c1ccccc1
EC50 [1]: 2290 nM
Ki [2]: > 10000 nM

O=C(Nc1cc(-c2ccccc2)nn1-c1ccccn1)c1ccccc1
Activity [3]: inactive
Ki [2]: > 10000 nM

N#Cc1ccc(C(=O)/N=c2\cc(-c3ccccc3)n(C(=O)c3ccc(C#N)cc3)n2-c2ccccc2)cc1
EC50 [1]: 43 nM
Ki [2]: 5230 nM

O=C(Nc1cc(-c2ccccc2)nn1-c1ccccc1)c1ccncc1
EC50 [1]: 2500 nM
Ki [2]: > 10000 nM

O=C(Nc1cc(-c2ccccc2)nn1-c1cccc(Br)c1)c1ccccc1
EC50 [1]: 400 nM
Ki [2]: > 10000 nM

COc1ccc(C(=O)Nc2cc(-c3ccccc3)nn2-c2ccccc2)cc1
EC50 [1]: 54 nM
Ki [2]: 420 nM

N#Cc1cccc(C(=O)Nc2cc(-c3ccccc3)nn2-c2ccccc2Br)c1
EC50 [1]: 50 nM
Ki [2]: 230 nM

O=C(Nc1c(-c2ccccc2)cnn1-c1ccccc1)c1ccccc1
Activity ([3]; filed as antagonist): Antagonist
Ki [2]: 1170 nM

N#Cc1cccc(-n2nc(-c3ccccc3)cc2NC(=O)c2ccccc2)c1
EC50 [1]: 117 nM
Ki [2]: > 10000 nM

O=C(Nc1cc(-c2ccccc2)nn1-c1ccccc1)c1ccccc1[N+](=O)[O-]
EC50 [1]: > 10000 nM
Ki [2]: > 10000 nM

O=C(Nc1c(-c2ccccc2)nc2ccccn12)c1ccccc1
Activity ([3]; filed as antagonist): Antagonist
Ki [2]: 3920 nM

O=C(Nc1cc(-c2ccccc2)nn1-c1ccccc1)c1ccc(C(F)(F)F)cc1
EC50 [1]: 38 nM
Ki [2]: 990 nM

Cc1ccc(C(=O)Nc2cc(-c3ccccc3)nn2-c2ccccc2)cc1C
EC50 [1]: 20 nM
Ki [2]: 430 nM

N#Cc1cccc(C(=O)Nc2c(-c3ccccc3)cnn2-c2ccccc2)c1
Activity ([3]; filed as antagonist): Antagonist
Ki [2]: 1200 nM

O=C(Nc1cc(-c2ccccc2)nn1-c1ccccc1)c1cc([N+](=O)[O-])cc([N+](=O)[O-])c1
EC50 [1]: 65 nM

O=C(Nc1cc(-c2ccccc2)nn1-c1ccccc1)c1ccc(OC(F)(F)F)cc1
EC50 [1]: 18 nM
Ki [2]: 265 nM

O=C(Nc1cc(-c2ccccc2)nn1-c1ccccc1)c1cccc([N+](=O)[O-])c1
EC50 [1]: 39 nM
Ki [2]: 2220 nM

COc1cc(OC)cc(C(=O)Nc2cc(-c3ccccc3)nn2-c2ccccc2)c1
EC50 [1]: 2040 nM
Ki [2]: > 10000 nM

N#Cc1ccc(C(=O)Nc2cc(-c3ccccc3)nn2-c2ccccc2)cc1
EC50 [1]: 75 nM
Ki [2]: 1560 nM

O=C(c1ccc(F)cc1)N1CCC[C@H](c2nc(-c3ccc(F)cc3)no2)C1
EC50 [1]: 170 nM

COc1cccc(-n2nc(-c3ccccc3)cc2NC(=O)c2ccccc2)c1
EC50 [1]: 570 nM
Ki [2]: 2100 nM

O=C(Nc1cc(-c2ccccc2)nn1-c1ccccc1Cl)c1ccc([N+](=O)[O-])cc1
EC50 [1]: 40 nM
Ki [2]: 110 nM

O=C(Nc1cc(-c2ccccc2)nn1-c1ccccc1Cl)c1ccccc1
EC50 [1]: 62 nM
Ki [2]: 500 nM

N#Cc1cccc(C(=O)Nc2cn(-c3ccccc3)nc2-c2ccccc2)c1
EC50 [1]: > 10000 nM
Ki [2]: > 10000 nM
